Bioassay records as filed in PubChem BioAssay.
CRFR2-BP antag: antagonists of CRF-BP/CRF-R2 complex, primary screen, cell-based, HEK293, calcium dye fluorescence, uHTS. CRF-induced calcium fluorescence. inhibition, % at 11.8 µM. actives 0.59% (n = 350,000);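 active = inhibition of the ligand-induced calcium signal above about 50% at the single tested concentration, limit read from the data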
CRFR2-BP ag: agonists of CRF-BP/CRF-R2 complex, primary screen, cell-based, HEK293, calcium dye fluorescence, uHTS. CRF-binding protein / CRF receptor 2 complex (human). calcium dye fluorescence (FLIPR); percent of saturating CRF peptide response. activation, % at 13.2 µM. actives 0.46% (n = 350,000). AID 588473, 2011;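 active = activation of at least 50%, plus an integration ratio under a set limit after plate pattern correction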
DDE Tn6 FP inh: inhibitors of Tn6 peptide binding to fibrin DD(E), primary screen, biochemical, fluorescence polarization, human fibrin, Tn6 probe; actives 0.21% (n = 370,000); AID 720509, 2013; inhibition, % at 8.3 µM; Fibrinogen beta chain (Homo sapiens), P02675; Fibrin DD(E) TRITC-Tn6 fluorescence polarization displacement;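 active = inhibition above a per-campaign cutoff: mean of compounds within control limits plus 3 SD, cut at about 15% in these data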
Target sequence (P02675 whole entry, looked up): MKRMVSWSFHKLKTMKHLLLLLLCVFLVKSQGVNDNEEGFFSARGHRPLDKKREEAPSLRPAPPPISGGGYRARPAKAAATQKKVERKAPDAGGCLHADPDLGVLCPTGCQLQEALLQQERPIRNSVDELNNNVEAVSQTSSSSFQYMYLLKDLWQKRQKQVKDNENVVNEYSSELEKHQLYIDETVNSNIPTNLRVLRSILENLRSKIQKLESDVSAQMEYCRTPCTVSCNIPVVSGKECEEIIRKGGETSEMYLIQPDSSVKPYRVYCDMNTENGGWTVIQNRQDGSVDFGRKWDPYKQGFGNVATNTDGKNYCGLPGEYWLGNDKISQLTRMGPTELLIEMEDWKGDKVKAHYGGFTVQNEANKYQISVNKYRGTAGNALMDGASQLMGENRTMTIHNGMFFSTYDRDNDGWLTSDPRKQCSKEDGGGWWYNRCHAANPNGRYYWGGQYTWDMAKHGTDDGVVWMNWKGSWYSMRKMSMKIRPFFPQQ
DDE Tn7 FP inh: inhibitors of Tn7 peptide binding to fibrin DD(E), primary screen, biochemical, fluorescence polarization, human fibrin, Tn7 probe; actives 0.13% (n = 370,000); FP displacement of FITC-Tn7 peptide from fibrin DD(E); 0% = median of compound wells per plate; inhibition, % at 8.3 µM; Fibrinogen beta chain (Homo sapiens), P02675;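 active = inhibition above the mean of compounds falling within the control limits plus 3 SD of them, cut at about 14% in these data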
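Test system – human fibrin DD(E) · Times – 10 min preincubation, 3 h with tracer, room temperature · Detection – fluorescence polarization of the labelled Tn7 tracer · Measure – percent inhibition normalized to high-control wells · Benchmarks – high control wells with 10 µM unlabelled Aha-Tn7 peptide (full inhibition) · Repeats – singlicate testing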
Numbers stand for hits; - = inactive; . = no result shown; ! = not active in a repeat. Sampled rows, rich in hits. Any-hit rate of the full collection: about 1.2%.

SMILES | CRFR2-BP antag | CRFR2-BP ag | DDE Tn6 FP inh | DDE Tn7 FP inh
CC1CCCC(C)N1C(=O)COC(=O)COc1ccc(C#N)cc1 (stereo not drawn) | 72 | - | - | -
CCOc1ccc(-n2c(SCc3ccc([N+](=O)[O-])cc3)nnc2-c2ccc(OC)cc2)cc1 | 53 | - | - | -
Nc1ccc2ccc(O)cc2c1 | - | - | - | -
CC(=O)Nc1cc(C(C)C)c(O)c(C(C)C)c1 | - | - | - | -
COc1ccc(C(=O)COC(=O)CCNS(=O)(=O)c2ccc(NC(C)=O)cc2)c(OC)c1 | 51 | - | - | -
Cc1cc2c(s1)c1cnn(Cc3c(Cl)ccc(C)c3F)c(=O)c1n2C | . | . | - | -
CC[C@@]1(O)C(=O)OCc2c1cc1n(c2=O)Cc2cc3c(CN(C)C)c(O)ccc3nc2-1 | - | 231 | - | 30
Cc1nn(CC(=O)N(C)C2(C#N)CCCCC2)c(C)c1[N+](=O)[O-] | - | 111 | - | -
Cc1cc(S(=O)(=O)Nc2ccc(C(=O)NCC3(N(C)C)CCCCC3)cc2)ccc1F | - | - | - | -
COc1ccccc1N1CCN(N=Cc2ccccc2Br)CC1 | . | . | - | -
COCc1cc(=O)n2[nH]c(-c3ccccc3)cc2n1 | 79 | - | - | -
CCOC(=O)c1ccc(NC(=S)N2CCSC2c2ccc(Cl)cc2)cc1 (stereo not drawn) | - | 120 | - | -
O=c1c([N+](=O)[O-])cn(Cc2ccccc2)c(=O)n1Cc1ccccc1 | - | 56 | - | -
CC(C)(C)c1ccc(-n2nc(C#N)c(Cl)cc2=O)cc1 | - | 51 | - | -
Cc1ccc(S(=O)(=O)Nc2nc3ccccc3nc2NCc2ccco2)cc1 | - | - | 44 | -
COC(=O)CC#C[C@H](C)[C@@H](NS(=O)(=O)c1ccc([N+](=O)[O-])cc1)C(C)(C)C | . | . | - | -
COc1cccc(C(=O)N2CCCC(c3nc(-c4cccs4)no3)C2)c1 (stereo not drawn) | - | - | - | -
Cc1ccc(OCC(=O)NNC(=S)NC(=O)C(C)(C)C)c(Br)c1 | - | 84 | - | -
Nc1ncnc(Nc2cc(Cl)cc(Cl)c2)c1[N+](=O)[O-] | - | - | - | -
CS(=O)(=O)Nc1ccc(C(=O)Nc2ccccc2C(=O)NCc2ccco2)cc1 | - | - | - | -
CCN(CC)S(=O)(=O)c1cccc(-c2nnc(SCC(N)=O)n2C)c1 | - | - | - | -
Fc1cccc(NC(=S)NCc2ccc(Cl)cc2)c1 | 54 | - | - | -
COc1ccc(C)cc1NCc1cccc(OC)c1OC | 78 | - | - | -
CC1CC1c1ccc(/C=C(\C#N)C(=O)Nc2cccc(Cl)c2Cl)o1 (stereo not drawn) | - | 59 | - | -
C[C@@H]1Cn2cnc(C(=O)N[C@@H](C)C(=O)OC(C)(C)C)c2C(=O)N1 | - | - | - | -
SMILES | CRFR2-BP antag | CRFR2-BP ag | DDE Tn6 FP inh | DDE Tn7 FP inh
O=C(COC(=O)CC1c2ccccc2CCN1S(=O)(=O)c1ccc(F)cc1)Nc1ccccc1 (stereo not drawn) | 57 | - | - | -
CCn1cc(C=C2C(=O)c3ccccc3C2=O)c2ccccc21 | - | 196 | - | -
CCC(C)c1ccc(NC(=S)Nc2ccc(OC)cc2)cc1 (stereo not drawn) | 133 | - | - | -
Cc1ccc([C@H](C)NC(=O)C2=C(N)N(S(=O)(=O)c3ccc(C)cc3)C(C(=O)c3ccccc3)C2c2ccccc2Cl)cc1 (stereo partly drawn) | . | . | - | -
c1ccc(Oc2cccc(OCCCCSc3ncccn3)c2)cc1 | - | 51 | - | -
O=C(NN=C/C=C/c1ccco1)c1cc(-c2ccc(Cl)cc2)n[nH]1 | . | . | - | -
C/C(=C/c1nc(N)n(Cc2ccccc2)c1Cc1ccccc1)Cn1[nH]c(=O)n(-c2ccccc2)c1=O | . | . | - | -
NS(=O)(=O)c1ccc(N/N=C/c2cn(-c3ccccc3)nc2-c2cccs2)c([N+](=O)[O-])c1 | - | - | - | -
CCN(CC)CCN(C(=O)CN1C(=O)c2ccccc2C1=O)c1nc2cc3c(cc2s1)OCO3 | 76 | - | - | -
CCCC(=O)OCCNc1cc(Sc2nccn2C)c2nonc2c1[N+](=O)[O-] | 52 | - | - | -
COc1cc(NC(=O)c2ccccc2)c(C)cc1NC(=O)CSc1nnc(-c2ccccc2F)n1-c1ccc(C)cc1 | . | . | - | -
COC(=O)c1cc(C(c2ccccc2O)C2CCCO2)n2cccc(C(C)(C)C)c12 (stereo not drawn) | . | . | - | -
COc1ccccc1NS(=O)(=O)c1cccc(NC(=O)c2cncc(Br)c2)c1 | - | - | - | -
CCCCOCCCNC(=O)C[C@@H]1C[C@@]2(C(=O)OC)CCCCC=C2N(Cc2cccc3ccccc23)C1=O | . | . | - | -
O=C(c1ccco1)N(Cc1cccc([N+](=O)[O-])c1)c1ccc(Br)cc1 | 82 | - | - | -
O=C(O)c1ccc(-c2nc(-c3ccc(Cl)cc3)cs2)cc1 | 53 | - | - | -
Cc1ccc(NC(=S)NNC(=O)CSc2nnc(SCc3cccc4ccccc34)s2)cc1 | . | . | - | -
Cn1c(SCC(=O)c2ccc3c(c2)OCCO3)nnc1C(F)(F)F | 111 | - | - | -
CCn1c2ccccc2c2cc(NC(=O)COC(=O)c3cccc(F)c3)ccc21 | . | . | - | -
C#CCOCCOCCOCCNc1nc(N2CCN(C(=O)CCCCCCCCCCNC(=O)[C@H](CCCCN)n3cc(C[C@@H](C)CC)nn3)CC2)nc(N2CCN(C(=O)CCCCCCCCCCNC(=O)[C@H](CCCCN)n3cc(C[C@@H](C)CC)nn3)CC2)n1 | - | 92 | . | .
COc1cc(OC)cc(-c2noc([C@@H]3O[C@H](CO)[C@@H](O)[C@H]3O)n2)c1 | . | . | - | -
CC(NC(=O)Nc1nnc(C(F)(F)F)s1)(C(F)(F)F)C(F)(F)F | - | 59 | - | -
COc1ccc(NC(=O)CN(C)C(=O)c2cccc(S(=O)(=O)N3CCN(c4ccc(F)cc4)CC3)c2)cc1 | 79 | - | - | -
Cc1cc(C)c(Nc2cc(S(=O)(=O)O)c(N)c3c2C(=O)c2ccccc2C3=O)c(C)c1 | 53 | - | - | -
COCCn1c(SCC(=O)c2ccc3c(c2)OCCO3)nnc1-c1ccco1 | 98 | - | - | -
SMILES | CRFR2-BP antag | CRFR2-BP ag | DDE Tn6 FP inh | DDE Tn7 FP inh
CCOC(=O)c1ccc(N=c2sc(C(=O)OC)cc(=O)n2CCCN2CCOCC2)cc1 | 57! | - | - | -
Cc1ccc(C(=O)NNC(=S)NC(=O)c2ccc(Cl)cc2)cc1 | - | 216 | - | -
Cc1cccc(C(=O)NC(=S)N2CCN(C(=S)NC(=O)c3cccc(C)c3)CC2)c1 | 50 | - | - | -
Nc1nnc(SCc2ccccc2Cl)s1 | - | - | . | .
Cc1nn(-c2ccccc2)c(NC(=O)c2cccs2)c(-c2ccccc2Cl)c1=O | 111 | - | - | -
CCOc1ccc(NC(=O)[C@@H](NC(=O)c2ccccc2Br)C(C)C)cc1 | - | - | - | -
COc1cc(/C=C2/C(=O)NN(c3cccc(C)c3)C2=O)cc([N+](=O)[O-])c1O | - | - | - | -
